pIC50: −log10 of the molar value. Values joined by “and” are separate entries in the source; they are usually repeats but may differ in a detail not shown here. Equal values may be shown once. Read-outs that look alike come from different tables or passages of the source.
Experiments:
[1] = tested on: eight cancer cell lines (HL-60, K-562, HCT116, MCF-7, HepG2, HSC-3, SCC-9 and B16-F10); assay: Alamar blue cytotoxicity assay, panel of cancer cell lines; assay type: cell-based; settings: not cytotoxic at the concentrations tested, 72 h
In short: (§1)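 Human and mouse cell lines plus primary human PBMC (donor informed consent) grown in RPMI-1640 with 10% FBS, 2 mM L-glutamine and 50 μg/mL gentamycin at 37 °C, 5% CO2. Cells were mycoplasma-checked and >90% trypan-blue viable at start. Vehicle served as negative control; doxorubicin, oxaliplatin and piplartine were positive controls. Effect was taken as % of control absorbance, with IC50 and 95% CI from nonlinear regression.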

[2] = tested on: non-cancer cells (MRC-5 and PBMC); assay: Alamar blue cytotoxicity assay, non-cancer cells; assay type: cell-based, human; settings: not cytotoxic at the concentrations tested, 72 h
In short: as §1

HL-60 cells [3] = assay type: cell-based, human; settings: for effect of pretreatment on complex-induced apoptosis: HL-60, 2 h pretreatment (5 mM NAC or 5 µM inhibitor), then 4 µM complex for 48 h; for apoptotic cells (annexin V-FITC/PI): HL-60, 24 and 48 h, p < 0.05, DOX 2 µM, OXA 2.5 µM
[4] = tested on: HL-60 (human promyelocytic leukemia); assay: Alamar blue cytotoxicity assay, HL-60; assay type: cell-based; settings: read-out: IC50 in µM
[5] = tested on: K-562 (human chronic myelogenous leukemia); assay: Alamar blue cytotoxicity assay, K-562; assay type: cell-based; settings: read-out: IC50 in µM
[6] = tested on: HCT116 (human colon carcinoma); assay: Alamar blue cytotoxicity assay, HCT116; assay type: cell-based; settings: read-out: IC50 in µM
[7] = tested on: MCF-7 (human breast carcinoma); assay: Alamar blue cytotoxicity assay, MCF-7; assay type: cell-based; settings: read-out: IC50 in µM
[8] = tested on: HepG2 (human hepatocellular carcinoma); assay: Alamar blue cytotoxicity assay, HepG2; assay type: cell-based; settings: read-out: IC50 in µM
[9] = tested on: HSC-3 (human oral squamous cell carcinoma); assay: Alamar blue cytotoxicity assay, HSC-3; assay type: cell-based; settings: read-out: IC50 in µM
[10] = tested on: SCC-9 (human oral squamous cell carcinoma); assay: Alamar blue cytotoxicity assay, SCC-9; assay type: cell-based; settings: Homo sapiens, SCC-9, 72 h, read-out: IC50 in µM
B16-F10 (mouse melanoma) = assay: Alamar blue cytotoxicity assay, B16-F10; assay type: cell-based; settings: read-out: IC50 in µM
[11] = tested on: MRC-5 (human lung fibroblast); assay: Alamar blue cytotoxicity assay, MRC-5; assay type: cell-based; settings: read-out: IC50 in µM
[12] = tested on: PBMC (human peripheral blood mononuclear cells); assay: Alamar blue cytotoxicity assay, PBMC; assay type: cell-based; settings: 72 h, read-out: IC50 in µM
HL-60 cells [13] = assay type: cell-based, human
HL-60 cells [14] = assay: Internucleosomal DNA fragmentation and cell cycle distribution; assay type: cell-based, human
In short: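 After 24 or 48 h treatment, HL-60 cells were permeabilized and stained with propidium iodide, and DNA content was measured by flow cytometry. 10^4 events were recorded per sample with debris excluded. Sub-G0/G1 was taken as internucleosomal DNA fragmentation, alongside G0/G1, S and G2/M fractions. Doxorubicin and oxaliplatin were positive controls; ANOVA with Student–Newman–Keuls test.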

HL-60 cells [15] = assay: Mitochondrial transmembrane potential; assay type: cell-based, human; settings: HL-60, rhodamine 123, 24 h, p < 0.05; DOX 2 µM, OXA 2.5 µM
In short: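 HL-60 cells were grown in RPMI-1640 with 10% FBS, 2 mM L-glutamine and 50 µg/mL gentamycin at 37 °C, 5% CO2. After treatment, cells were loaded with rhodamine 123 (5 µg/mL) for 15 min at 37 °C in the dark and washed in saline.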

caspase-3 in HL-60 cells = assay: Caspase-3 colorimetric activation assay; assay type: cell-based, human; settings: HL-60, DEVD-pNA substrate, 48 h, p < 0.05; DOX 2 µM
In short: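 HL-60 cells were treated with test compound and lysed, and caspase-3 activity was read with a colorimetric kit using DEVD-pNA substrate, with absorbance at 405 nm. Total protein was measured by Bradford, and activity was expressed as specific activity per 10 mg protein. Data are mean ± S.E.M., with ANOVA and Student–Newman–Keuls test (p < 0.05) against vehicle.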

calf thymus DNA (ctDNA) = assay: DNA intercalation assay; assay type: binding; settings: cell-free, 15 µg/mL ctDNA, 1.5 µM ethidium bromide; complex 5, 10 and 20 µM; doxorubicin 10 µM
In short: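 Ethidium bromide displacement from calf thymus DNA in saline: 15 µg/mL ctDNA, 1.5 µM ethidium bromide, test compound at 5, 10 and 20 µM. Vehicle (0.1% DMSO) was the negative control and doxorubicin (10 µM) the positive control. Fluorescence was read at excitation 320 nm and emission 600 nm. Lower fluorescence was taken as intercalation.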

HL-60 cells [16] = assay: Morphological analysis; assay type: cell-based, human; settings: 24 and 48 h, DOX 2 µM, OXA 2.5 µM; for cell morphology: HL-60, May-Grunwald-Giemsa; for forward light scatter (FSC) / side scatter (SCC): HL-60, flow cytometry
In short: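 HL-60 cells were treated for 24 and 48 h, then stained with May-Grunwald-Giemsa and examined by light microscopy. In parallel, forward and side light scatter were quantified by flow cytometry, recording 10^4 events per sample with debris excluded. Vehicle was the negative control, with doxorubicin and oxaliplatin as positive controls.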

[17] = HL-60, 2 µM, 24 h of incubation
[18] = HL-60, 2 µM, 48 h of incubation
[19] = HL-60, 2.5 µM, 24 h of incubation
[20] = HL-60, 2.5 µM, 48 h of incubation

SMILES: [Cl][Pt][Cl].c1ccc(P(c2ccccc2)c2ccccc2)cc1.c1ccc(P(c2ccccc2)c2ccccc2)cc1 [cis-[PtCl2(PPh3)2]]
- pIC50 [1]: < 4.50
- pIC50 [2]: < 4.50

SMILES: N#CC(=C(/N)Sc1ccccc1N)/C(C#N)=C(/N)Sc1ccccc1N [U-0126]
- effect of pretreatment on complex-induced apoptosis (HL-60 cells [3]): reduced the complex-induced apoptosis

SMILES: O=[N+]([O-])c1ccc(-c2nc(-c3ccncc3)c(-c3ccc(F)cc3)[nH]2)cc1 [PD 169316]
- effect of pretreatment on complex-induced apoptosis (HL-60 cells [3]): reduced the complex-induced apoptosis

SMILES: COc1cc(/C=C/C(=O)N2CCC=CC2=O)cc(OC)c1OC [PIP, Piplartine]
- IC50 ([4]; Homo sapiens, HL-60, 72 h): 14.1 µM
- IC50 ([5]; Homo sapiens, K562, 72 h): 18.6 µM
- IC50 ([6]; Homo sapiens, HCT-116, 72 h): 5.4 µM
- IC50 ([7]; Homo sapiens, MCF7, 72 h): 10.3 µM
- IC50 ([8]; Homo sapiens, HepG2, 72 h): 6.3 µM
- IC50 ([9]; Homo sapiens, HSC-3, 72 h): 14.1 µM
- IC50 [10]: 16.5 µM
- IC50 (B16-F10 (mouse melanoma); Mus musculus, B16-F10, 72 h): 10.6 µM
- IC50 ([11]; Homo sapiens, MRC5, 72 h): 17.3 µM
- IC50 ([12]; Homo sapiens, PBMC): 34.2 µM

SMILES: COc1cccc2c1C(=O)c1c(O)c3c(c(O)c1C2=O)C[C@@](O)(C(=O)CO)C[C@@H]3O[C@H]1C[C@H](N)[C@H](O)[C@H](C)O1 [DOX, Doxorubicin]
- IC50 ([4]; Homo sapiens, HL-60, 72 h): 0.3 µM
- IC50 ([5]; Homo sapiens, K562, 72 h): 0.3 µM
- IC50 ([6]; Homo sapiens, HCT-116, 72 h): 0.1 µM
- IC50 ([7]; Homo sapiens, MCF7, 72 h): 1.1 µM
- IC50 ([8]; Homo sapiens, HepG2, 72 h): 0.1 µM
- IC50 ([9]; Homo sapiens, HSC-3, 72 h): 0.3 µM
- IC50 [10]: 0.5 µM
- IC50 (B16-F10 (mouse melanoma); Mus musculus, B16-F10, 72 h): 0.1 µM
- IC50 ([11]; Homo sapiens, MRC5, 72 h): 1.5 µM
- IC50 ([12]; Homo sapiens, PBMC): 5.1 µM
- reduction of the number of viable cells (HL-60 cells [13]): 57.1% and 87.9%
- apoptotic cells (annexin V-FITC/PI) (HL-60 cells [3]): increase in apoptotic cells
- DNA content (%) G0/G1 (HL-60 cells [14]; [17]): 19.9 ± 2.5 %
- DNA content (%) G2/M (HL-60 cells [14]; [17]): 8.9 ± 1.5%
- DNA content (%) S (HL-60 cells [14]; [17]): 6.6 ± 1.6 %
- DNA content (%) Sub-G0/G1 (HL-60 cells [14]; [17]): 57.2 ± 2.5 %
- DNA content (%) G0/G1 (HL-60 cells [14]; [18]): 21.9 ± 3.0 %
- DNA content (%) G2/M (HL-60 cells [14]; [18]): 3.8 ± 0.9 %
- DNA content (%) S (HL-60 cells [14]; [18]): 6.5 ± 0.6 %
- DNA content (%) Sub-G0/G1 (HL-60 cells [14]; [18]): 65.5 ± 2.8 %
- mitochondrial transmembrane potential (HL-60 cells [15]): reduced the mitochondrial transmembrane potential
- caspase-3 activation (caspase-3 in HL-60 cells): caused caspase-3 activation
- ethidium bromide fluorescence (displacement from ctDNA) (calf thymus DNA (ctDNA)): reduced the fluorescence intensity of ethidium bromide
- cell morphology (HL-60 cells [16]): cell shrinkage, chromatin condensation and nuclear fragmentation
- forward light scatter (FSC) (HL-60 cells [16]): decrease in FSC
- side scatter (SCC) (HL-60 cells [16]): transient increase in SCC

SMILES: O=C1[O][Pt]2([NH][C@@H]3CCCC[C@H]3[NH]2)[O]C1=O [OXA, oxaliplatin]
- IC50 ([4]; HL-60, alamar blue, 72 h): 0.6 µM
- IC50 ([5]; K-562, alamar blue, 72 h): 1 µM
- IC50 ([6]; HCT116, alamar blue, 72 h): 4.1 µM
- IC50 ([7]; MCF-7, alamar blue, 72 h): 5.7 µM
- IC50 ([8]; HepG2, alamar blue, 72 h): 2.2 µM
- IC50 ([9]; HSC-3, alamar blue, 72 h): 3.1 µM
- IC50 (B16-F10 (mouse melanoma); B16-F10, alamar blue, 72 h): 2.2 µM
- IC50 ([11]; MRC-5 non-cancer cells, alamar blue, 72 h): 1.3 µM
- IC50 ([12]; PBMC non-cancer cells, alamar blue): 9.4 µM
- reduction of the number of viable cells (HL-60 cells [13]): 35.6% and 67.7%
- apoptotic cells (annexin V-FITC/PI) (HL-60 cells [3]): increase in apoptotic cells
- DNA content (%) G0/G1 (HL-60 cells [14]; [19]): 29.1 ± 2.4 %
- DNA content (%) G2/M (HL-60 cells [14]; [19]): 28.1 ± 2.6 %
- DNA content (%) S (HL-60 cells [14]; [19]): 12.6 ± 2.5%
- DNA content (%) Sub-G0/G1 (HL-60 cells [14]; [19]): 20.7 ± 2.9 %
- DNA content (%) G0/G1 (HL-60 cells [14]; [20]): 42.9 ± 2.8%
- DNA content (%) G2/M (HL-60 cells [14]; [20]): 23.4 ± 2.6 %
- DNA content (%) S (HL-60 cells [14]; [20]): 13.2 ± 0.8%
- DNA content (%) Sub-G0/G1 (HL-60 cells [14]; [20]): 24.8 ± 1.9 %
- cell cycle effect (HL-60 cells [14]; HL-60, 2.5 µM, p < 0.05): cell cycle arrest at the phase G2/M
- mitochondrial transmembrane potential (HL-60 cells [15]): reduced the mitochondrial transmembrane potential
- cell morphology (HL-60 cells [16]): cell shrinkage, chromatin condensation and nuclear fragmentation
- forward light scatter (FSC) (HL-60 cells [16]): decrease in FSC
- side scatter (SCC) (HL-60 cells [16]): transient increase in SCC

— paper PMC6198128 (Redox Biology, 2018)
